Data reported in BindingDB's records for doi:10.1016/j.bmc.2009.06.008 (University of Leipzig, 2009).

Target: Sonic hedgehog protein (Mus musculus, UniProt Q62226)
Experiment: Inhibition of SHH in mouse Shh-Light2 cells after 48 hrs by Gli1 reporter gene assay in presence of SAG
In short: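 Shh-Light II cells co-treated with the Hh activator SAG and inhibitor for 48 h. Cells washed with PBS and lysed, then firefly and constitutive Renilla luminescence read by dual-luciferase assay. IC50 from firefly/Renilla RLU/s plotted against concentration, Hill-slope non-linear regression. Highest concentration 5000 nM. 2–4 independent experiments, each in technical triplicate.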

SMILES	IC50
O=C(Nc1ccc(Cl)c(-c2nc3ccccc3[nH]2)c1)c1ccc(Cl)cc1 [N-(3-(1H-Benzo[d]imidazol-2-yl)-4-chlorophenyl)-4-chlorobenzamide]	0.224 µM
O=C(Nc1ccc(Cl)c(-c2nc3ccccc3[nH]2)c1)c1ccc(F)cc1 [N-(3-(1H-Benzo[d]imidazol-2-yl)-4-chlorophenyl)-4-fluorobenzamide]	0.251 µM
CC1=C2C[C@H]3[C@@H](CC=C4C[C@@H](O)CC[C@@]43C)[C@@H]2CC[C@]12O[C@@H]1C[C@H](C)CN[C@H]1[C@H]2C	1.31 µM
CCOc1cc(C(=O)Nc2cccc(-c3nc4ccccc4[nH]3)c2)cc(OCC)c1OCC [N-(3-(1H-Benzo[d]imidazol-2-yl)phenyl)-3,4,5-triethoxybenzamide]	1.32 µM
N#Cc1ccc(C(=O)Nc2ccc(Cl)c(-c3nc4ccccc4[nH]3)c2)cc1 [N-(3-(1H-Benzo[d]imidazol-2-yl)-4-chlorophenyl)-4-cyanobenzamide]	0.185 µM
CCOc1cc(C(=O)Nc2ccc(Cl)c(-c3nc4ccccc4[nH]3)c2)cc(OCC)c1OCC [N-(3-(1H-Benzo[d]imidazol-2-yl)-4-chlorophenyl)-3,4,5-triethoxybenzamide]	0.0979 µM
CN(C)c1ccc(C(=O)Nc2ccc(Cl)c(-c3nc4ccccc4[nH]3)c2)cc1 [N-(3-(1H-Benzo[d]imidazol-2-yl)-4-chlorophenyl)-4-(dimethylamino)benzamide]	0.19 µM
O=C(Nc1ccc(Cl)c(-c2nc3ccccc3[nH]2)c1)c1ccccc1 [N-(3-(1H-Benzo[d]imidazol-2-yl)-4-chlorophenyl)-benzamide]	0.163 µM
COc1ccccc1C(=O)Nc1ccc(Cl)c(-c2nc3ccccc3[nH]2)c1 [N-(3-(1H-Benzo[d]imidazol-2-yl)-4-chlorophenyl)-2-methoxybenzamide]	0.876 µM
O=C(Nc1ccc(Cl)c(-c2nc3ccccc3[nH]2)c1)c1cccc(C(F)(F)F)c1 [N-(3-(1H-Benzo[d]imidazol-2-yl)-4-chlorophenyl)-3-(trifluoromethyl)benzamide]	0.119 µM
COc1ccc(C(=O)Nc2ccc(Cl)c(-c3nc4ccccc4[nH]3)c2)cc1 [N-(3-(1H-Benzo[d]imidazol-2-yl)-4-chlorophenyl)-4-methoxybenzamide]	0.117 µM
COc1cc(C(=O)Nc2ccc(Cl)c(-c3nc4ccccc4[nH]3)c2)cc(OC)c1OC [N-(3-(1H-Benzo[d]imidazol-2-yl)-4-chlorophenyl)-3,4,5-trimethoxybenzamide]	0.0798 µM
